{"source": "ChEMBL document CHEMBL1932935", "about": "“Synthesis and biological effects of some kynurenic acid analogs” (Bioorg Med Chem, 2011)", "key": {"[1]": {"test_system": "Mus musculus", "test": "Toxicity in C57/BL6 mouse assessed as effect on ambulation time dosed intraperitoneally equimolar to 200 mg/kg KYNA-1 as single dose measured after 2 hrs by open field test", "type": "organism-based, C57Bl/6", "design": "dose 200 mg/kg, route intraperitoneal", "settings": "in vivo, ip", "how_it_was_run": "(§1)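 Six-week-old male C57Bl/6 mice, dosed ip once daily at 5 mL/kg in distilled water adjusted to pH 6.5; saline controls. Acute testing was 2 h after a single dose; chronic testing was on day 9, 2 h after the last of 9 daily doses. Each mouse was placed in a black open-field box (48×48×40 cm) and video-tracked for 5 min, scoring ambulation time, mean velocity and rearings.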"}, "[2]": {"test_system": "Hippocampus", "test": "Antiexcitatory activity in rat hippocampus pyramidal CA1 region assessed as reduction in field excitatory postsynaptic potential at 16 uM by electrophysiologic method", "type": "functional", "how_it_was_run": "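Acute rat hippocampal slices; recording solution ACSF with 3 mM CaCl2 and 1.5 mM MgSO4, 1.5–2 mL/min flow, 34 °C. Schaffer collaterals stimulated; fEPSP amplitude recorded in CA1 pyramidal layer before, during and after bath application of compound in ACSF. Amplitudes normalized to 10-min control period; four slices per compound.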"}, "[3]": {"test_system": "Mus musculus", "test": "Toxicity in C57/BL6 mouse assessed as decrease in number of rearings dosed intraperitoneally equimolar to 200 mg/kg KYNA-1 as single dose measured after 2 hrs by open field test", "type": "organism-based, C57Bl/6", "design": "dose 200 mg/kg, route intraperitoneal", "settings": "in vivo, ip", "how_it_was_run": "as §1"}, "[4]": {"test_system": "Mus musculus", "test": "Toxicity in C57/BL6 mouse assessed as decrease in number of rearings dosed intraperitoneally equimolar to 200 mg/kg KYNA-1 for 9 days measured after 2 hrs post last dose by open field test", "type": "organism-based, C57Bl/6", "design": "dose 200 mg/kg, route intraperitoneal", "settings": "in vivo, ip", "how_it_was_run": "as §1"}, "[5]": {"test_system": "Mus musculus", "test": "Toxicity in C57/BL6 mouse assessed as effect on movement velocity dosed intraperitoneally equimolar to 200 mg/kg KYNA-1 for 9 days measured after 2 hrs post last dose by open field test", "type": "organism-based, C57Bl/6", "design": "dose 200 mg/kg, route intraperitoneal", "settings": "in vivo, ip", "how_it_was_run": "as §1"}, "[6]": {"test_system": "Mus musculus", "test": "Toxicity in C57/BL6 mouse assessed as effect on ambulation time dosed intraperitoneally equimolar to 200 mg/kg KYNA-1 for 9 days measured after 2 hrs post last dose by open field test", "type": "organism-based, C57Bl/6", "design": "dose 200 mg/kg, route intraperitoneal", "settings": "in vivo, ip", "how_it_was_run": "as §1"}, "[7]": {"test_system": "Mus musculus", "test": "Toxicity in C57/BL6 mouse assessed as effect on movement velocity dosed intraperitoneally equimolar to 200 mg/kg KYNA-1 as single dose measured after 2 hrs by open field test", "type": "organism-based, C57Bl/6", "design": "dose 200 mg/kg, route intraperitoneal", "settings": "in vivo, ip", "how_it_was_run": "as §1"}, "[8]": {"test_system": "Rattus norvegicus", "test": "Inhibition of NMDA in intraperitoneally dosed Wistar rat hippocampus pyramidal CA1 region assessed as reduction in amplitude of population spike by electrophysologic method", "type": "functional, organism-based"}, "[9]": {"test_system": "Mus musculus", "test": "Toxicity in C57/BL6 mouse assessed as effect on movement velocity at 200 mg/kg, ip administered as single dose measured after 2 hrs by open field test", "type": "organism-based, C57Bl/6", "design": "dose 200 mg/kg, route intraperitoneal", "settings": "in vivo", "how_it_was_run": "as §1"}, "[10]": {"test_system": "Mus musculus", "test": "Toxicity in C57/BL6 mouse assessed as effect on movement velocity at 200 mg/kg, ip for 9 days measured after 2 hrs post last dose by open field test", "type": "organism-based, C57Bl/6", "design": "dose 200 mg/kg, route intraperitoneal", "settings": "in vivo", "how_it_was_run": "as §1"}, "[11]": {"test_system": "Mus musculus", "test": "Toxicity in C57/BL6 mouse assessed as decrease in number of rearings at 200 mg/kg, ip for 9 days measured after 2 hrs post last dose by open field test", "type": "organism-based, C57Bl/6", "design": "dose 200 mg/kg, route intraperitoneal", "settings": "in vivo", "how_it_was_run": "as §1"}, "[12]": {"test_system": "Rattus norvegicus", "test": "Inhibition of NMDA in Wistar rat hippocampus pyramidal CA1 region assessed as reduction in amplitude of population spike at 200 mg/kg/day, ip up to 90 mins by electrophysologic method", "type": "functional", "settings": "1.5 h, read-out: INH, route intraperitoneal"}, "[13]": {"test_system": "Mus musculus", "test": "Toxicity in C57/BL6 mouse assessed as effect on ambulation time at 200 mg/kg, ip for 9 days measured after 2 hrs post last dose by open field test", "type": "organism-based, C57Bl/6", "design": "dose 200 mg/kg, route intraperitoneal", "settings": "in vivo", "how_it_was_run": "as §1"}, "[14]": {"test_system": "Mus musculus", "test": "Toxicity in C57/BL6 mouse assessed as effect on ambulation time at 200 mg/kg, ip administered as single dose measured after 2 hrs by open field test", "type": "organism-based, C57Bl/6", "design": "dose 200 mg/kg, route intraperitoneal", "settings": "in vivo", "how_it_was_run": "as §1"}, "[15]": {"test_system": "Rattus norvegicus", "test": "Inhibition of NMDA in Wistar rat hippocampus pyramidal CA1 region assessed as reduction in amplitude of population spike at 200 mg/kg/day, ip measured up to 60 mins by electrophysologic method", "type": "functional", "settings": "1 h, read-out: INH, route intraperitoneal"}, "[16]": {"test_system": "Mus musculus", "test": "Toxicity in C57/BL6 mouse assessed as decrease in number of rearings at 200 mg/kg, ip administered as single dose measured after 2 hrs by open field test", "type": "organism-based, C57Bl/6", "design": "dose 200 mg/kg, route intraperitoneal", "settings": "in vivo", "how_it_was_run": "as §1"}}, "note": "Active and inactive are the calls of the source. The calls are words filed in the database; no cut-off is given here.", "data": [{"smiles": "Nc1ccccc1C(=O)C[C@H](N)C(=O)O.O=S(=O)(O)O", "values": [{"measurement": "Activity", "setting": "[1]", "result": "Non-toxic"}, {"measurement": "Activity", "setting": "[2]", "result": "inactive"}, {"measurement": "Activity", "setting": "[3]", "result": "Toxic"}, {"measurement": "Activity", "setting": "[4]", "result": "Toxic"}, {"measurement": "Activity", "setting": "[5]", "result": "Non-toxic"}, {"measurement": "Activity", "setting": "[6]", "result": "Non-toxic"}, {"measurement": "Activity", "setting": "[7]", "result": "Non-toxic"}]}, {"smiles": "O=C(c1cc(=O)c2ccccc2[nH]1)N1CCNCC1", "values": [{"measurement": "Activity", "setting": "[2]", "result": "inactive"}]}, {"smiles": "CN(C)CCCNC(=O)c1cc(=O)c2ccccc2[nH]1", "values": [{"measurement": "Activity", "setting": "[2]", "result": "inactive"}, {"measurement": "inhibition", "setting": "[8]", "result": "inactive"}]}, {"smiles": "CCN(CC)CCNC(=O)c1cc(=O)c2ccccc2[nH]1", "values": [{"measurement": "Activity", "setting": "[2]", "result": "inactive"}]}, {"smiles": "Cl.O=C(NCCN1CCCC1)c1cc(O)c2ccccc2n1", "values": [{"measurement": "Activity", "setting": "[1]", "result": "Non-toxic"}, {"measurement": "Activity", "setting": "[3]", "result": "Non-toxic"}, {"measurement": "Activity", "setting": "[4]", "result": "Non-toxic"}, {"measurement": "Activity", "setting": "[5]", "result": "Non-toxic"}, {"measurement": "Activity", "setting": "[6]", "result": "Non-toxic"}, {"measurement": "Activity", "setting": "[7]", "result": "Non-toxic"}]}, {"smiles": "CN1CCCCC1CNC(=O)c1cc(=O)c2ccccc2[nH]1", "note": "(centres undefined)", "values": [{"measurement": "Activity", "setting": "[2]", "result": "inactive"}]}, {"smiles": "O=C(O)c1cc(=O)c2ccccc2[nH]1", "note": "[TRANSTORINE]", "values": [{"measurement": "Activity", "setting": "[2]", "result": 70, "unit": "%"}]}, {"smiles": "O=C(c1cc(=O)c2ccccc2[nH]1)N1CCN(Cc2ccccc2)CC1", "values": [{"measurement": "Activity", "setting": "[2]", "result": "inactive"}]}, {"smiles": "CN1CCN(C(=O)c2cc(=O)c3ccccc3[nH]2)CC1", "values": [{"measurement": "Activity", "setting": "[2]", "result": "inactive"}]}, {"smiles": "O=C(NCCN1CCCC1)c1cc(=O)c2ccccc2[nH]1", "values": [{"measurement": "Activity", "setting": "[2]", "result": "inactive"}]}, {"smiles": "O=C(NCCN1CCOCC1)c1cc(=O)c2ccccc2[nH]1", "values": [{"measurement": "Activity", "setting": "[2]", "result": "inactive"}]}, {"smiles": "CN(C)CCCNC(=O)c1cc(O)c2ccccc2n1.Cl", "values": [{"measurement": "Activity", "setting": "[1]", "result": "Non-toxic"}, {"measurement": "Activity", "setting": "[3]", "result": "Non-toxic"}, {"measurement": "Activity", "setting": "[4]", "result": "Non-toxic"}, {"measurement": "Activity", "setting": "[5]", "result": "Non-toxic"}, {"measurement": "Activity", "setting": "[6]", "result": "Non-toxic"}, {"measurement": "Activity", "setting": "[7]", "result": "Non-toxic"}]}, {"smiles": "O=C(NCCN1CCCCC1)c1cc(=O)c2ccccc2[nH]1", "values": [{"measurement": "Activity", "setting": "[2]", "result": "inactive"}]}, {"smiles": "CN(C)CCNC(=O)c1cc(O)c2ccccc2n1.Cl", "values": [{"measurement": "Activity", "setting": "[9]", "result": "Non-toxic"}, {"measurement": "Activity", "setting": "[2]", "result": 50, "unit": "%"}, {"measurement": "Activity", "setting": "[10]", "result": "Non-toxic"}, {"measurement": "Activity", "setting": "[11]", "result": "Non-toxic"}, {"measurement": "inhibition in vivo at 200 mg/kg/day", "setting": "[12]", "result": 30, "unit": "%"}, {"measurement": "Activity", "setting": "[13]", "result": "Non-toxic"}, {"measurement": "Activity", "setting": "[14]", "result": "Non-toxic"}, {"measurement": "inhibition in vivo at 200 mg/kg/day", "setting": "[15]", "result": 25, "unit": "%"}, {"measurement": "Activity", "setting": "[16]", "result": "Toxic"}]}]}
